Reference: PubChem BioAssay
Activity calls are given as the source filed them.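 The calls were made as follows, unless noted: active = NADPH fluorescence slope more negative than the mean of all samples by about 3 SD, 99.7% confidence; inactive = the rest.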

Assays:
[1] = inhibitors of TNFa-induced NFkB p65 translocation, primary screen, imaging, HUVEC, MLSMR starter and 10KST1 sets (AID 438;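 active = inhibition above 20% together with a positive visual image hit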;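 also: compound added about 3h40 before a 20 min TNFalpha stimulation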;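 as to inhibition: signal is the nuclear over cytoplasmic p65 intensity ratio per well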); settings: HUVEC TNFa-induced p65 nuclear translocation; cell count: measured here: nuclei count (cytotoxicity indicator), at 2.08 µM; inhibition: at 2 µM, stronger effect = higher value, 0% TNFa-plus-vehicle, 100% no-TNFa wells
[2] = endothelial E-selectin expression blockers – imaging, HUVEC, immunofluorescence, MLSMR starter and 10KST1 sets, primary screen (AID 487;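 active = visually confirmed hit in the image check and inhibition above 20%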;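 as to inhibition: signal is fraction of cell area covered by stained E-selectin grains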;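 as to nuclei count: 100% = median nuclei count of all wells on the same plate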); settings: HUVEC TNFalpha-induced E-selectin immunofluorescence imaging, at 2 µM; inhibition: stronger effect = higher value; nuclei count: measured here: cell number, toxicity
[3] = Primary imaging screen for DUSP6 inhibitors that restore phospho-Erk in transfected HeLa cells, chemical complementation (AID 609;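 active = compounds giving at least 50% inhibition in the cell-based MKP-3 phosphatase rescue imaging test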;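 as to inhibition: phospho-Erk level distribution per well compared with pooled transfected vehicle control wells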); settings: HeLa MKP-3 transfected, phospho-Erk imaging KS statistic, at 10 µM, cells stimulated with TPA for 15 min
[4] = biological target: Dual specificity protein phosphatase 6 (Homo sapiens) (UniProt Q16828); experiment: as above; settings: HeLa MKP-3 transfected, phospho-Erk imaging KS statistic; at 10 µM; stronger effect = higher value; cells stimulated with TPA for 15 min
[5] = biological target: Voltage-gated potassium channel subunit beta-2 (Rattus norvegicus) (UniProt P62483); experiment: inhibitors of rat Kvbeta2 reductase activity – biochemical, NADPH fluorescence, primary screen (AID 622;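 active = fluorescence slope higher than the sample average by over 3 SD, cut at about -0.22 in these data, passing the limit was not always enough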;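 also: slope of raw intensity against log time taken from 70 to 1610 s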); settings: recombinant KvBeta, 4-cyanobenzaldehyde reduction, at 10 µM, stronger effect = higher value
[6] = biological target: Voltage-gated potassium channel subunit beta-2 (Rattus norvegicus) (UniProt P62483); experiment: enhancers of rat Kvbeta2 NADPH turnover – biochemical, NADPH fluorescence, primary screen (AID 623); settings: Recombinant KvBeta, NADPH fluorescence decrease slope, 10 min; at 10 µM; stronger effect = lower value;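 also: fluorescence intensity change per second fitted from 20 to 320 s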
[7] = biological target: Muscarinic acetylcholine receptor M4 (Homo sapiens) (UniProt P08173); experiment: M4-linked GIRK flux change, two-sided – cell-based, HEK293 M4/GIRK, thallium flux, BTC-AM, M4 allosteric agonist project, primary screen (AID 625;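 active = fluorescence slope after compound addition differing from the mean of all tested samples at 99.7% confidence, mostly higher but some lower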;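 also: thallium influx through GIRK channels coupled to M4 in HEK293 cells with BTC-AM dye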); settings: at 10 µM, actives lie on both sides
Method in brief: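 System: HEK293 cells with M4 receptor and GIRK channels | Incubation: Cells overnight at 37 °C, BTC-AM loading 1 h, reads 2 min total | Technique: Kinetic BTC-AM fluorescence sampled at 1 Hz, 10 s pre-addition baseline | Measure: Post-addition slope, 15–24 s, of baseline-normalized fluorescence | Control set: Carbachol positive, DMSO negative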

[8] = inhibitors of larval lipid processing in zebrafish, primary screen, whole organism, PED6 fluorescence, gall bladder and intestine (AID 686;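 active = a full or partial loss of lipid-probe fluorescence in the fish gall bladder, intestine or both, judged by eye; inactive = no fluorescence loss, or compound toxic to the fish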;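 also: larvae 5 to 7 days old with five fish per well; signal comes from phospholipase A2 cleavage of quenched PED6 carried via bile; overnight exposure to compound and PED6 before scoring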); settings: Zebrafish larvae PED6 lipid processing, fluorescence scoring; screened at 20 µM (by protocol)
Method in brief: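 Test system – live zebrafish larvae aged 5-7 days, whole organism · Buffer or medium – E3 fish medium · Reagent – quenched phospholipase substrate PED6, 100 nM final, ingested by larvae · Doses – 20 µM single dose · Incubation – overnight compound and PED6 incubation · Technique – visual fluorescence microscopy scoring of gall bladder, gut · Read-out basis – visual per-well fluorescence inhibition score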

[9] = loss of swimming-algae plug formation – whole organism, Chlamydomonas reinhardtii, WT vs cilia-less mutant, absorbance, 96-well, primary screen (AID 463189;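 active = inhibition at or above 50% relative to wild type and mutant plate controls; inactive = inhibition below 50%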;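 also: 0% = wild type cc124 cells in DMSO and 100% = ciliumless bld1 mutant cells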); settings: Chlamydomonas reinhardtii gravitaxis, OD600 absorbance, 2 days; at 10 µM; stronger effect = higher value
[10] = measured here: cell density z-score
[11] = measured here: nuclear c-Myc green intensity z-score
[12] = measured here: nuclear pErk red intensity z-score, stronger effect = higher value

Sequence of Dual specificity protein phosphatase 6 (Homo sapiens) (Q16828 whole entry, looked up): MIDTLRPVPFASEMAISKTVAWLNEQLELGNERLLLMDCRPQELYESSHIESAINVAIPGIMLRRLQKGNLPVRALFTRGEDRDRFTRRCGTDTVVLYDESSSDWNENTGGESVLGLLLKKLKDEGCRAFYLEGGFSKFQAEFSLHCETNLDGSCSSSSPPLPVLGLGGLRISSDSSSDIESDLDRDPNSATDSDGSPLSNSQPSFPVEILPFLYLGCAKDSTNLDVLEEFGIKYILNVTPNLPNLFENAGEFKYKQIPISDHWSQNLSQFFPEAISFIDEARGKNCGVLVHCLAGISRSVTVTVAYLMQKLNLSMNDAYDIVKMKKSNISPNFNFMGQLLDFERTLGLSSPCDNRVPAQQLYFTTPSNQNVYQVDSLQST
Sequence of Voltage-gated potassium channel subunit beta-2 (Rattus norvegicus) (P62483 whole entry, looked up): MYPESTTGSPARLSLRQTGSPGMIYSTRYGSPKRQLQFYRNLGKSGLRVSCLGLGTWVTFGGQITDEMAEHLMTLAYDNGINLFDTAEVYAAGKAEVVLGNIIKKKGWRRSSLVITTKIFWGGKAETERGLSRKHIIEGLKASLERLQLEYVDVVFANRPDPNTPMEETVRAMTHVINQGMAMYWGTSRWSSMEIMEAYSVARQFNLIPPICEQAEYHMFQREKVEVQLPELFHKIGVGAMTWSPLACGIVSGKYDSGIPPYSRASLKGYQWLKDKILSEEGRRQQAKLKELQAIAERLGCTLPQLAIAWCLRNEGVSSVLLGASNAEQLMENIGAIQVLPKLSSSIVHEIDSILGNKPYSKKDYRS
Sequence of Muscarinic acetylcholine receptor M4 (Homo sapiens) (P08173 whole entry, looked up): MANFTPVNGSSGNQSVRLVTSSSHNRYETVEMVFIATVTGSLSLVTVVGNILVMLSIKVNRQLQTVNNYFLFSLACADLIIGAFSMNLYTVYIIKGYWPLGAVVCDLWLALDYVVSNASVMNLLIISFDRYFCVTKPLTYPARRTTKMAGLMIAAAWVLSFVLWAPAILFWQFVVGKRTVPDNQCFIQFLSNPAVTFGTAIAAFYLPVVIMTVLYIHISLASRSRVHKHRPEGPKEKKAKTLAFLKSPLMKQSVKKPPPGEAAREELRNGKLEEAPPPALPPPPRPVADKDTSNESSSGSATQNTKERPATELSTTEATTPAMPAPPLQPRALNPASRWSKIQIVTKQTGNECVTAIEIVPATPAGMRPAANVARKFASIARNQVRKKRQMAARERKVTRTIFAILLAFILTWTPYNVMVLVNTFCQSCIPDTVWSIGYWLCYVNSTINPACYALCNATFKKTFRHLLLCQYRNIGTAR

Row | SMILES | cell count [1] | inhibition [1] | inhibition [2] | nuclei count [2] | z-score [3, 10] | z-score [3, 11] | z-score [3, 12] | inhibition [4] | fluorescence slope [5] | NADPH fluorescence slope [6] | fluorescence slope [7] | outcome [8] | inhibition [9]
1 | CN1Cc2c(N3CCOCC3)nc(SCc3ccccc3)c(C#N)c2CC1(C)C | 524 | -3.1% (inactive) | -101% (inactive) | 134% | -1.78 | -0.223 | -1.03 | -0.584% (inactive) | -0.496 (inactive) | -7.5e-06 (inactive) | 0.00495 (inactive) | inactive | 17.9% (inactive)
2 | C=CCn1c(SCC(=O)c2ccc(NS(=O)(=O)c3ccccc3)cc2)nnc1-c1cccs1 | 682 | 3.2% (inactive) | -98.4% (inactive) | 156% | -0.412 | -0.46 | 0.993 | -13.3% (inactive) | -0.473 (inactive) | -4.5e-05 (inactive) | 0.00636 (inactive) | inactive | -10.7% (inactive)
3 | CCOC(=O)C(C(=O)OCC)N(C#N)c1nc(SC)nc(N(C)C)n1 | 607 | -2.8% (inactive) | 42.8% (inactive) | 86.4% | -3.26 | 2.37 | 4.3 | 33.3% (inactive) | -0.457 (inactive) | -5e-05 (inactive) | 0.00538 (inactive) | inactive | -15.2% (inactive)
4 | O=C(CC1SC2=NCCN2C1=O)Nc1ccccc1 (stereo not given) | 693 | -7.8% (inactive) | -79.2% (inactive) | 167% | -0.578 | 0.509 | 0.504 | 18.6% (inactive) | -0.42 (inactive) | -5.8e-05 (inactive) | 0.00447 (inactive) | inactive | -0.757% (inactive)
5 | N#Cc1nc(-c2cccs2)oc1NCc1ccccc1 | 712 | 0.5% (inactive) | -23.3% (inactive) | 148% | 0.919 | 1.11 | 0.281 | -7.67% (inactive) | -0.329 (inactive) | -2.5e-05 (inactive) | 0.00659 (inactive) | inactive | 7.94% (inactive)
6 | Cc1ccc(-n2c(SCC(=O)NCc3ccco3)nc3nc4c(cc3c2=O)COC(C)(C)C4)cc1 | 518 | -21.3% (inactive) | 9.1% (inactive) | 176% | 0.611 | -1.97 | 0.29 | 3.97% (inactive) | -0.408 (inactive) | -1.9e-05 (inactive) | 0.00603 (inactive) | inactive | 17% (inactive)
7 | Fc1ccc2[nH]c3c(N4CCSCC4)ncnc3c2c1 | 664 | -4.3% (inactive) | 0.7% (inactive) | 153% | -0.905 | 0.444 | 1.27 | -3.95% (inactive) | -0.418 (inactive) | -2.2e-05 (inactive) | 0.00396 (inactive) | inactive; toxic | 5.41% (inactive)
8 | COC(=O)CCc1c(C)[nH]c(=S)[nH]c1=O | 364 | -0.7% (inactive) | -74.5% (inactive) | 111% | -0.296 | -0.397 | -1.03 | -4.78% (inactive) | -0.521 (inactive) | -2.4e-05 (inactive) | 0.00625 (inactive) | inactive | -5.54% (inactive)
9 | O=C(CC(c1ccco1)S(=O)(=O)c1ccccc1)c1ccc(F)cc1 (stereo not given) | 585 | -2% (inactive) | -105% (inactive) | 138% | -0.324 | 0.355 | 1.32 | -14.6% (inactive) | -0.413 (inactive) | -0.000113 (inactive) | 0.00466 (inactive) | inactive | 28.8% (inactive)
10 | Cc1nc(SCC(=O)Nc2ccc3c(c2)OCO3)c(C#N)c2c1CCCC2 | 490 | 1.3% (inactive) | -215% (inactive) | 145% | -0.268 | -1.41 | 0.298 | 9.37% (inactive) | -0.472 (inactive) | -4e-05 (inactive) | 0.00555 (inactive) | inactive | 19.8% (inactive)
11 | COc1ccccc1-c1nnc2n1N=C(c1ccc(O)c(O)c1)CS2 | 485 | 50.9% (active) | -490% (inactive) | 70.4% | 1.36 | -1.29 | -0.603 | -6.48% (inactive) | -0.429 (inactive) | -1.7e-05 (inactive) | 0.00474 (inactive) | inactive | -2.32% (inactive)
12 | CCOC(=O)/C(C#N)=C1/SC(CCO)C(=O)N1c1ccccc1 (stereo not given) | 541 | -19.2% (inactive) | -6.8% (inactive) | 122% | -0.811 | 0.0733 | 0.776 | -2.59% (inactive) | -0.373 (inactive) | -2e-05 (inactive) | 0.00516 (inactive) | inactive | -8.39% (inactive)
13 | CNc1oc(-c2cccs2)nc1C#N | 683 | -0.7% (inactive) | -2.1% (inactive) | 144% | 0.965 | 0.294 | 0.102 | 1.63% (inactive) | -0.0289 (inactive) | -2.3e-05 (inactive) | 0.00668 (inactive) | inactive | 7.4% (inactive)
14 | CCCCN(C(=O)CCC(=O)O)C1CC(=O)N(c2ccc(OCCC)cc2)C1=O (stereo not given) | 639 | 5.2% (inactive) | -33% (inactive) | 116% | -0.992 | -0.45 | -0.105 | -9.53% (inactive) | -0.464 (inactive) | -2.3e-05 (inactive) | 0.00463 (inactive) | inactive | -0.122% (inactive)
15 | Cc1ccc(N(CC(O)CN(C)C)S(=O)(=O)c2ccccc2)cc1 (stereo not given) | 587 | -9.4% (inactive) | 6.4% (inactive) | 192% | 1.28 | -0.151 | 0.0736 | -4.59% (inactive) | -0.384 (inactive) | -7.3e-05 (inactive) | 0.00579 (inactive) | inactive | 11.5% (inactive)
16 | CCSC1=C(C#N)C(c2cccs2)C(C(=O)OC)=C(C)N1 (stereo not given) | 704 | -1% (inactive) | -26.7% (inactive) | 161% | 1.09 | -0.139 | -1.35 | 2.46% (inactive) | -0.442 (inactive) | -5.3e-05 (inactive) | 0.00541 (inactive) | inactive | -1.08% (inactive)
17 | CCn1nc(NC(=O)c2ccco2)c2cc3ccccc3nc21 | 700 | -11.3% (inactive) | -20.2% (inactive) | 168% | -0.0808 | 0.362 | -0.0698 | -6.48% (inactive) | -0.404 (inactive) | -4.1e-05 (inactive) | 0.0055 (inactive) | inactive | -8.58% (inactive)
18 | Cc1cccc(NC(=O)c2c(C)cc(=O)oc2C)n1 | 522 | -1.7% (inactive) | 26.4% (inactive) | 170% | 0.944 | 0.403 | -0.669 | 7.93% (inactive) | -0.374 (inactive) | -3.7e-05 (inactive) | 0.00509 (inactive) | inactive | -9.96% (inactive)
19 | Cc1cc(N2C(=O)C(=O)/C(=C(/O)c3ccccc3)C2c2cccs2)no1 (stereo not given) | 668 | 0.1% (inactive) | -91.9% (inactive) | 165% | 0.267 | -0.396 | -0.163 | 6.04% (inactive) | -0.486 (inactive) | -1.4e-05 (inactive) | 0.00578 (inactive) | inactive | 24.8% (inactive)
20 | CC(C)Cc1nc(N2CCN(C(=O)Cc3ccccc3)CC2)c(C#N)c2c1COC(C)(C)C2 | 601 | -8.9% (inactive) | -80.2% (inactive) | 153% | -0.132 | -0.0812 | -0.136 | 9.07% (inactive) | -0.453 (inactive) | -0.000102 (inactive) | 0.00471 (inactive) | inactive | 13.3% (inactive)
21 | CN(C)c1cccc2c(S(=O)(=O)N3CCOCC3)cccc12 | 607 | -7.5% (inactive) | -24.7% (inactive) | 157% | -2.51 | 1.31 | -0.367 | -9.91% (inactive) | -0.275 (inactive) | -7.8e-05 (inactive) | 0.00799 (inactive) | inactive | -1.61% (inactive)
22 | O=S(=O)(c1cccc(-c2csc(-c3ccccc3)n2)c1)N1CCOCC1 | 681 | -6% (inactive) | 21.6% (inactive) | 172% | -0.667 | -0.235 | -0.477 | -2.29% (inactive) | -0.452 (inactive) | -5.8e-05 (inactive) | 0.00515 (inactive) | inactive | 25.2% (inactive)
23 | CN1CCN(c2c3c(c(C#N)c4nc5ccccc5n24)CCCC3)CC1 | 514 | 0.8% (inactive) | -60.7% (inactive) | 130% | 1.3 | -0.661 | -1.13 | 5.95% (inactive) | -0.35 (inactive) | -3.3e-05 (inactive) | 0.00748 (inactive) | inactive | -10.8% (inactive)
24 | CN(CCCCCC(=O)/C=N/O)Cc1ccccc1 | 673 | -7.2% (inactive) | -29.9% (inactive) | 182% | -0.259 | -0.553 | -0.0581 | -9.53% (inactive) | -0.493 (inactive) | -9.8e-05 (inactive) | 0.00525 (inactive) | inactive | 23.8% (inactive)
25 | Cc1ccc(C2/C(=C(\O)c3ccc4c(c3)OCCO4)C(=O)C(=O)N2CCCN(C)C)o1 (stereo not given) | 360 | -5.9% (inactive) | 24.2% (inactive) | 113% | -1.73 | 0.575 | -0.16 | 14% (inactive) | -0.474 (inactive) | -8.1e-06 (inactive) | 0.00787 (inactive) | inactive | -17.7% (inactive)
